Data from ChEMBL document CHEMBL4765368, “Structure guided design and synthesis of furyl thiazolidinedione derivatives as inhibitors of GLUT 1 and GLUT 4, and evaluation of their anti-leukemic potential” (Eur J Med Chem, 2020).
pIC50: −log10 of the molar value. Activity calls are given as the source filed them. The rule behind the calls is not given here.

Target: T1, Histone deacetylase 8 (Homo sapiens) (UniProt Q9BY41)
T1 sequence (whole entry): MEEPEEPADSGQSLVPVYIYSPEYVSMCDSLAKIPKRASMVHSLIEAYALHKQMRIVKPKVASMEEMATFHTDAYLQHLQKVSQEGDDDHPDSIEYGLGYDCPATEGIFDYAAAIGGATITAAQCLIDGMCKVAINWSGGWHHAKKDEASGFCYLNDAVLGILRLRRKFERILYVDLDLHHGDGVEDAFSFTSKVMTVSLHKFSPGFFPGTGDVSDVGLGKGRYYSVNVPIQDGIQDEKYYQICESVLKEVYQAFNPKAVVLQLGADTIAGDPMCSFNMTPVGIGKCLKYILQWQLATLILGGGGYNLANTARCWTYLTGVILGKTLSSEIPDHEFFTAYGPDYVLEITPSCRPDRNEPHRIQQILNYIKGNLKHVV
Experiment: (§1) Inhibition of recombinant human His6/SUMO-tagged HDAC8 expressed in Escherichia coli (BL21) DE3 pLysS assessed as residual activity at 50 uM using Boc-Lys(trifluoroacetyl)-AMC as substrate preincubated for 60 mins followed by substrate addition and measured after 60 mins by fluorescence assay relative to control
Settings: time 120.0 min
How it was run: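 20 μM Boc-Lys(trifluoroacetyl)-AMC was then added for 60 min at 30 °C, the reaction stopped with 1.7 μM SATFMK and developed with 0.4 mg/ml trypsin, and AMC fluorescence read at Ex 350/Em 450 nm. Triplicates; percent relative activity.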

| SMILES | Activity [%] |
| --- | --- |
| O=C(CN1C(=O)S/C(=C/c2ccco2)C1=O)Nc1ccc(Oc2ccccc2)cc1 | > 50 |
| O=C(CN1C(=O)S/C(=C/c2ccco2)C1=O)Nc1ccc([N+](=O)[O-])cc1 | 17 |
| O=C(CN1C(=O)S/C(=C/c2ccco2)C1=O)Nc1cc(C(F)(F)F)ccc1Cl | > 50 |
| O=C(CN1C(=O)S/C(=C/c2ccco2)C1=O)Nc1ccc(Br)c(Br)c1 | > 50 |
| O=C(CN1C(=O)S/C(=C/c2ccco2)C1=O)Nc1ccc(Br)cc1F | > 50 |
| O=C(CN1C(=O)S/C(=C/c2ccco2)C1=O)Nc1ccc(Br)cc1 | > 50 |
| Cc1cc(NC(=O)CN2C(=O)S/C(=C/c3ccco3)C2=O)no1 | > 50 |
| O=C(CN1C(=O)S/C(=C/c2ccco2)C1=O)Nc1ccccc1 | > 50 |
| O=C(CN1C(=O)S/C(=C/c2ccco2)C1=O)Nc1ccccn1 | > 50 |
| O=C(CN1C(=O)S/C(=C/c2ccco2)C1=O)Nc1ccc(Cl)cc1C(F)(F)F | > 50 |
| Cc1ccc(NC(=O)CN2C(=O)S/C(=C/c3ccco3)C2=O)cc1 | > 50 |

Tested on: KCL-22
Experiment: Cytotoxicity against human KCL-22 cells assessed as reduction in cell viability measured after 48 hrs by Hoechst 33342/propidium iodide staining based imaging analysis
Assay type: functional
Settings: not given
How it was run: (§2)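 Cells were seeded at 10,000 per well (HS-27 at 3,000) in 10% FBS RPMI (leukemic lines) or DMEM (MDA-MB-231, HS-27). Compound in DMSO (1% v/v final) at 0.5–100 µM for 48 h. Hoechst 33342 and PI were added 2 h before automated imaging; dead cells were co-stained. Quadruplicates. CC50 was taken by linear interpolation between the two concentrations nearest 50% death.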

| SMILES | CC50 [µM] |
| --- | --- |
| O=C(CN1C(=O)S/C(=C/c2ccco2)C1=O)Nc1ccc(Br)cc1 | 98.2 |
| Cc1cc(NC(=O)CN2C(=O)S/C(=C/c3ccco3)C2=O)no1 | > 100 |
| O=C(CN1C(=O)S/C(=C/c2ccco2)C1=O)Nc1ccc(Cl)cc1C(F)(F)F | > 100 |
| Cc1ccc(NC(=O)CN2C(=O)S/C(=C/c3ccco3)C2=O)cc1 | > 100 |

Tested on: K562
Experiment: Cytotoxicity against human K562 cells assessed as reduction in cell viability measured after 48 hrs by Hoechst 33342/propidium iodide staining based imaging analysis
Assay type: functional
Settings: not given
How it was run: as §2

| SMILES | CC50 [µM] |
| --- | --- |
| O=C(CN1C(=O)S/C(=C/c2ccco2)C1=O)Nc1ccc(Br)cc1 | 94 |
| Cc1cc(NC(=O)CN2C(=O)S/C(=C/c3ccco3)C2=O)no1 | 98.6 |
| O=C(CN1C(=O)S/C(=C/c2ccco2)C1=O)Nc1ccc(Cl)cc1C(F)(F)F | > 100 |
| Cc1ccc(NC(=O)CN2C(=O)S/C(=C/c3ccco3)C2=O)cc1 | > 100 |

Target: Histone deacetylase 4 (Homo sapiens) (UniProt P56524)
Experiment: as §1, with “N-terminal GST-tagged HDAC4 (627 to end residues)” for “His6/SUMO-tagged HDAC8”, “baculovirus infected Sf9 insect cells” for “Escherichia coli (BL21) DE3 pLysS”
Settings: time 120.0 min

Sequence of Histone deacetylase 4 (Homo sapiens) (P56524 whole entry): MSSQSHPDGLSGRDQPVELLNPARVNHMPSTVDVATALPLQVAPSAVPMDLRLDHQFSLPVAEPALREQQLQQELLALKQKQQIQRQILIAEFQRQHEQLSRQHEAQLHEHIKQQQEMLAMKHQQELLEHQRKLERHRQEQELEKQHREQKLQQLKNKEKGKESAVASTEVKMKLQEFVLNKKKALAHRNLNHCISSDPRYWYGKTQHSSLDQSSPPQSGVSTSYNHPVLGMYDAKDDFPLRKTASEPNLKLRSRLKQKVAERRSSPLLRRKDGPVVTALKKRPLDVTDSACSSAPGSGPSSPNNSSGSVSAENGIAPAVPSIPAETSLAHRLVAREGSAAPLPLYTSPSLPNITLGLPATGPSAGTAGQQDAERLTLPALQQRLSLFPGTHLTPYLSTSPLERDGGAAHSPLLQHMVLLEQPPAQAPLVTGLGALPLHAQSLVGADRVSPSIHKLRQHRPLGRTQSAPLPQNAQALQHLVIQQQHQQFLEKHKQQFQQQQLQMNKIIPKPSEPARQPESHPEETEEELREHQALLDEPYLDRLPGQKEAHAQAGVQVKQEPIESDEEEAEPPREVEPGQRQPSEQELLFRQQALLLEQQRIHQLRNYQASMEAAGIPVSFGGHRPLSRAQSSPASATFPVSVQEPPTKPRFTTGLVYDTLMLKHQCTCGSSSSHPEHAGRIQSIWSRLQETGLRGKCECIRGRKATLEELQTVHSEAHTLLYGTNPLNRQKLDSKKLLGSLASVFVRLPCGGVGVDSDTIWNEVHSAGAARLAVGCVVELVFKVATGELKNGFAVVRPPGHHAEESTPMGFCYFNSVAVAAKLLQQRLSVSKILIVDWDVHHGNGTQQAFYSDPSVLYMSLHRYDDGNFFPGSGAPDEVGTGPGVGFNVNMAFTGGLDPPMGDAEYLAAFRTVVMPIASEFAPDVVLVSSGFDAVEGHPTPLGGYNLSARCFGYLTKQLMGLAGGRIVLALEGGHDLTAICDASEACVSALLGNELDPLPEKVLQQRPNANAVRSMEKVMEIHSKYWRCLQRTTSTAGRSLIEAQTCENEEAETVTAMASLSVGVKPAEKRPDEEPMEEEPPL

| SMILES | Activity [%] |
| --- | --- |
| O=C(CN1C(=O)S/C(=C/c2ccco2)C1=O)Nc1ccc(Oc2ccccc2)cc1 | > 50 |
| O=C(CN1C(=O)S/C(=C/c2ccco2)C1=O)Nc1ccc([N+](=O)[O-])cc1 | > 50 |
| O=C(CN1C(=O)S/C(=C/c2ccco2)C1=O)Nc1cc(C(F)(F)F)ccc1Cl | > 50 |
| O=C(CN1C(=O)S/C(=C/c2ccco2)C1=O)Nc1ccc(Br)c(Br)c1 | > 50 |
| O=C(CN1C(=O)S/C(=C/c2ccco2)C1=O)Nc1ccc(Br)cc1F | > 50 |
| O=C(CN1C(=O)S/C(=C/c2ccco2)C1=O)Nc1ccc(Br)cc1 | > 50 |
| Cc1cc(NC(=O)CN2C(=O)S/C(=C/c3ccco3)C2=O)no1 | > 50 |
| O=C(CN1C(=O)S/C(=C/c2ccco2)C1=O)Nc1ccccc1 | > 50 |
| O=C(CN1C(=O)S/C(=C/c2ccco2)C1=O)Nc1ccccn1 | > 50 |
| O=C(CN1C(=O)S/C(=C/c2ccco2)C1=O)Nc1ccc(Cl)cc1C(F)(F)F | > 50 |
| Cc1ccc(NC(=O)CN2C(=O)S/C(=C/c3ccco3)C2=O)cc1 | > 50 |

Target: T2, Histone deacetylase 8 (Homo sapiens, UniProt Q9BY41)
T2 sequence (Q9BY41 whole entry): T1 sequence (whole entry)
Experiment: Inhibition of recombinant human His6/SUMO-tagged HDAC8 expressed in Escherichia coli (BL21) DE3 pLysS using Boc-Lys(trifluoroacetyl)-AMC as substrate preincubated for 60 mins followed by substrate addition and measured after 60 mins by fluorescence assay
Settings: not given

| SMILES | pIC50 |
| --- | --- |
| O=C(CN1C(=O)S/C(=C/c2ccco2)C1=O)Nc1ccc([N+](=O)[O-])cc1 | 4.89 |

Target: T3, Solute carrier family 2, facilitated glucose transporter member 5 (Homo sapiens) (UniProt P22732)
T3 sequence (whole entry): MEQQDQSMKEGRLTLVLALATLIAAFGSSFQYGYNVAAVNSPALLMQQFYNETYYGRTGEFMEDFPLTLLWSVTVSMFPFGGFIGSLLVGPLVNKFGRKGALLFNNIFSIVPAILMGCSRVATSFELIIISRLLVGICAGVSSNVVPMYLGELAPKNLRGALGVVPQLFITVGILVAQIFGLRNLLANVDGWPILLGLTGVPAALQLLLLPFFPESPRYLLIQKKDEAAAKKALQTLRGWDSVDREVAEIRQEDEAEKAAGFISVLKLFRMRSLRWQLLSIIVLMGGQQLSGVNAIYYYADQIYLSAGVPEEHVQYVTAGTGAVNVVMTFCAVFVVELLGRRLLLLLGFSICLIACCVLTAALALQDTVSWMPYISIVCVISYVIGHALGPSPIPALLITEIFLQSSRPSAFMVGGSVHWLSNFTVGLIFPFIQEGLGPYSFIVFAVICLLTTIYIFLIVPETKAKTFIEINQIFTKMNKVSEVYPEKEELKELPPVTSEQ
Experiment: Inhibition of transport activity of human GLUT5 expressed in hexose transporter deficient VW4000 yeast cells assessed as reduction in transporter-mediated [14C]-fructose uptake into cells at 100 uM measured after 10 mins by scintillation counting method
Assay type: cell-based
Settings: not given
How it was run: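 The hxt0 yeast strain expressing one human GLUT was grown at 30 °C and resuspended in PBS pH 7.4 at OD600 ~10. Uptake was started with 14C-glucose at 5 mM final (GLUT1, GLUT4) or 14C-fructose at 10 mM final (GLUT5). It was quenched after 10 min with ice-cold 0.1 M KPi/0.1 M LiCl pH 5.5, filtered and counted by scintillation. Compound at 100 μM with 1% DMSO; DMSO control and phloretin 200 μM (GLUT1/4) or MSNBA 100 μM (GLUT5) as references. Triplicates.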

| SMILES | inhibition |
| --- | --- |
| O=C(CN1C(=O)S/C(=C/c2ccco2)C1=O)Nc1ccc(Oc2ccccc2)cc1 | inactive |
| O=C(CN1C(=O)S/C(=C/c2ccco2)C1=O)Nc1ccc([N+](=O)[O-])cc1 | inactive |
| O=C(CN1C(=O)S/C(=C/c2ccco2)C1=O)Nc1cc(C(F)(F)F)ccc1Cl | inactive |
| O=C(CN1C(=O)S/C(=C/c2ccco2)C1=O)Nc1ccc(Br)cc1F | inactive |
| O=C(CN1C(=O)S/C(=C/c2ccco2)C1=O)Nc1ccc(Br)cc1 | inactive |
| Cc1cc(NC(=O)CN2C(=O)S/C(=C/c3ccco3)C2=O)no1 | inactive |
| O=C(CN1C(=O)S/C(=C/c2ccco2)C1=O)Nc1ccccc1 | inactive |
| O=C(CN1C(=O)S/C(=C/c2ccco2)C1=O)Nc1ccccn1 | inactive |
| O=C(CN1C(=O)S/C(=C/c2ccco2)C1=O)Nc1ccc(Cl)cc1C(F)(F)F | inactive |
| Cc1ccc(NC(=O)CN2C(=O)S/C(=C/c3ccco3)C2=O)cc1 | inactive |

Tested on: CCRF-CEM
Experiment: Cytotoxicity against human CCRF-CEM cells assessed as reduction in cell viability measured after 48 hrs by Hoechst 33342/propidium iodide staining based imaging analysis
Assay type: functional
Settings: not given
How it was run: as §2

| SMILES | CC50 [µM] |
| --- | --- |
| O=C(CN1C(=O)S/C(=C/c2ccco2)C1=O)Nc1ccc(Br)cc1 | 81 |
| Cc1cc(NC(=O)CN2C(=O)S/C(=C/c3ccco3)C2=O)no1 | > 100 |
| O=C(CN1C(=O)S/C(=C/c2ccco2)C1=O)Nc1ccc(Cl)cc1C(F)(F)F | 79.9 |
| Cc1ccc(NC(=O)CN2C(=O)S/C(=C/c3ccco3)C2=O)cc1 | 102 |
